In general, Kd refers to the equilibrium constant for the complex coming apart. A low value points to higher affinity. In general, kon refers to a measure of how fast the partners come together. Higher therefore signals faster complex formation. The term koff denotes a measure of how fast the partners let go of each other. A high value points to fast dissociation.

Where “and” joins values, the source holds several entries; their conditions need not be identical. Identical values can stand only once. A value given as a limit tells only on which side of the number the result lay.

The values that follow come from article PMC6936558 (Proceedings of the National Academy of Sciences of the …, 2019).

Test [1] has as its target SpyCatcher003. In words: SPR. A general note: In SPR one partner is held on a chip, and binding of the other changes the refractive index at the surface.
For test [2], the target named is SpyCatcher002-555. The experiment in a line: FRET or BRET.
Test [3] relates to SpyCatcher003. The experiment in a line: Isothermal titration calorimetry. It is filed as binding, Streptococcus pyogenes. As to conditions: PBS pH 7.4, 25 °C. For orientation: Isothermal titration calorimetry measures the heat released or taken up as one component is titrated into another.
For test [4], the system named is SpyCatcher003-sfGFP. The experiment in a line: Comparison of stages of SpyTag development. It is filed as biochemical. The following applies: 10 nM each, 10 min, SPG buffer pH 7.0 + 0.2% BSA, 25 °C; n = 3.
For the next test, the target named is SpyCatcher003-555. In words: FRET or BRET. On the technique in general: In BRET a luciferase serves as donor, and the signal depends on an acceptor being close.
Test [5] has as its target SpyCatcher003. The experiment in a line: covalent reaction followed by SDS/PAGE with Coomassie staining.
Test [6] concerns the target SpyCatcher003-sfGFP. The experiment in a line: covalent reaction.
The next test relates to SpyCatcher002-sfGFP. As to conditions: cited from earlier work.
Test [7] relates to SpyCatcher002-555. In words: Stopped-flow FRET kinetics. The following applies: PBS pH 7.4, 25 °C; mean ± 1 SD, n = 4. It is filed as binding, Streptococcus pyogenes. Put shortly:
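Stopped-flow fluorescence with 1:1 mixing at 25 °C in PBS pH 7.4, excitation 480 nm, emission through a 515-nm long-pass filter. The SpyTag variant-mClover3 was at 100 nM final against pseudo-first-order SpyCatcher variant-555 at 400 to 1,000 nM. kon came from a linear fit of the first-phase kobs against SpyCatcher variant concentration.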

In the test with SpyCatcher003 [1], SpyTag003 DA-MBP (peptide) returned a Kd of 21 nM.

The substance SpyTag002-mClover3 (peptide) gave an on-rate (kon) in the test with SpyCatcher002-555 [2] of 420000 M⁻¹ s⁻¹.

With RGVPHIVMVAAYKRYK [SpyTag003 DA-MBP], the “affinity by ITC” value with SpyCatcher003 [3] is reported as “too tight to measure by ITC”.

As to VPHIVMVDAYKRYK [SpyTag002 T112H], in the test with SpyCatcher003-sfGFP [4], the “effect of Tag mutation on reaction rate” value is reported as “enhanced reaction rate”.

With SpyTag003 DA-mClover3 (peptide), in the test with SpyCatcher003-555, the dissociation rate constant, first phase of the chase (90% of signal change) worked out at 0.009 s⁻¹; the dissociation rate constant, second phase of the chase (10% of signal change) amounted to 0.002 s⁻¹; the estimated Kd of one version of the complex (dissociation rate constant / kon) is 3 nM and 13 nM; the kobs2 (second phase) is 0.08 s⁻¹. In the test with SpyCatcher003-555, this substance showed a kobs3 (third phase) of 0.004 s⁻¹ and a kon of 680000 M⁻¹ s⁻¹.

As for “SpyTag003-maltose binding protein (MBP) (peptide)”, in the test with SpyCatcher003 [5], the percent completion of the covalent reaction (SpyCatcher003 in excess) is more than 99% and the percent completion of the covalent reaction (SpyTag003 in excess) was more than 99%. The substance further returned a percent completion of the covalent reaction (10 nM each, 15 min) with SpyCatcher003-sfGFP [6] of more than 90%.

Turning to VPTIVMVDAYKRYK [SpyTag002], the “improvement of rate of reaction over SpyTag/SpyCatcher” value in the test on SpyCatcher002-sfGFP (by phage display selection, SpyTag002 and SpyCatcher002) was more than 12 fold. In the test on SpyCatcher002-sfGFP (previously shown), the “second-order rate constant, SpyTag002/SpyCatcher002” value was 20000 M⁻¹ s⁻¹. Moreover, the “association rate constant (kon)” value in the test on SpyCatcher002-555 [7] was 4.2 ± 0.5 × 10^5 M^−1 s^−1.

In the test with SpyCatcher003-555, SpyTag003-mClover3 (peptide) came in with a decrease in donor (mClover3) peak fluorescence intensity of 35%; a kobs1 (first phase, 500 nM SpyCatcher003-555) of 0.54 s⁻¹; a kobs2 (second phase, 500 nM SpyCatcher003-555) of 0.016 s⁻¹; a kobs3 (third phase, 500 nM SpyCatcher003-555) of 0.004 s⁻¹. Besides, in the test with SpyCatcher003-555, the koff was 0.26 s⁻¹ and the kon was determined as 620000 M⁻¹ s⁻¹.
